# Data taken from ChEMBL document CHEMBL1142101, “Cytotoxic diterpenoids from the bark of Pseudolarix kaempferi and their structure-activity relationships” (J Nat Prod, 2007).
# pIC50: −log10 of the molar value.
# Legend:
# HL-60 = experiment: Cytotoxicity against human HL60 cells after 48 hrs by MTT assay; type: cell-based; conditions: for Activity: human, hl-60, 48 h; for pIC50: Homo sapiens, HL-60, 48 h
# Procedure, shortened: (§1)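 Cells seeded in 96-well plates and exposed to serial dilutions of test compound spanning 10-2 to 102 µM. Incubated 48 h at 37 °C in humidified air with 5% CO2. Growth inhibition read by MTT. IC50 taken as the concentration (µM) giving 50% inhibition of cell growth.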
# [1] = Cytotoxicity against human BGC823 cells after 48 hrs by MTT assay; type: cell-based, BGC-823; conditions: for Activity: human, bgc-823, 48 h; for pIC50: Homo sapiens, BGC-823, 48 h; procedure, shortened: as §1
# [2] = Cytotoxicity against human Bel7402 cells after 48 hrs by MTT assay; type: cell-based, Bel-7402; conditions: for Activity: human, bel-7402, 48 h; for IC50: bel-7402; for pIC50: Homo sapiens, Bel-7402, 48 h, read-out: IC50; procedure, shortened: as §1
Compound,Activity (HL-60),Activity [1],Activity [2],IC50 [2],pIC50 (HL-60),pIC50 [1],pIC50 [2]
COC(=O)C1=CC[C@@]23CC[C@@H]([C@@](C)(/C=C/C=C(\C)C(=O)OCC(O)CO)OC2=O)[C@@]3(O)CC1 (stereo partly drawn),Not Active,Not Active,Not Active,,,,
CC1=CC[C@@]23CC[C@@H]([C@@](C)(/C=C/C=C(\C)C(=O)OCC(O)CO)OC2=O)[C@@]3(O)CC1 (stereo partly drawn),Not Active,Not Active,Not Active,,,,
CC1=CC[C@@]23CC[C@@H]([C@@](C)(/C=C/C=C(\C)C(=O)O[C@@H]4O[C@H](CO)[C@@H](O)[C@H](O)[C@H]4O)OC2=O)[C@@]3(O)CC1,Not Active,Not Active,,Not Active,,,
CC1=CC[C@@]23CC[C@@H]([C@@](C)(/C=C/C=C(\C)C(=O)O)OC2=O)[C@@]3(O)CC1 [DEACETYLPSEUDOLARIC ACID A],Not Active,Not Active,Not Active,,,,
O=c1[nH]cc(F)c(=O)[nH]1 [FLUOROURACIL],,,,,6.80,4.51,4.63
CC(=O)O[C@]12CCC(C)=CC[C@]13CC[C@H]2[C@@](C)(/C=C/C=C(\C)C(=O)O)OC3=O [PSEUDOLARIC ACID A],,,,,5.82,< 4.00,< 4.00
COC(=O)C1=CC[C@@]23CC[C@@H]([C@@](C)(/C=C/C=C(\C)C(=O)O)OC2=O)[C@@]3(OC(C)=O)CC1 [PSEUDOLARIC ACID B],,,,,6.23,< 4.00,< 4.00
CC(=O)O[C@]12CCC(C(=O)O)=CC[C@]13CC[C@H]2[C@@](C)(/C=C/C=C(\C)C(=O)O)OC3=O [PSEUDOLARIC ACID C2],Not Active,,Not Active,,,< 4.00,
COC(=O)C1=CC[C@@]23CC[C@@H]([C@@](C)(/C=C/C=C(\C)C(=O)O)OC2=O)[C@@]3(O)CC1 [PSEUDOLARIC ACID C],Not Active,Not Active,,Not Active,,,
CC(=O)O[C@]12CC=C(C)C(=O)C[C@]13CC[C@H]2[C@@](C)(/C=C/C=C(\C)C(=O)O)OC3=O [PSEUDOLARIC ACID F],,Not Active,,,4.26,,< 4.00
CC(=O)O[C@]12CC=C(C)[C@H](O)C[C@]13CC[C@H]2[C@@](C)(/C=C/C=C(\C)C(=O)O)OC3=O [PSEUDOLARIC ACID G],,,,,4.96,< 4.00,< 4.00
